# ARFGAP1 inhibitor: inhibitors of rat ARFGAP1 GAP activity, primary screen, biochemical, fluorescence polarization, GDP tracer; ADP-ribosylation factor GTPase-activating protein 1 (Rattus norvegicus), Q62848; Arfgap1-stimulated ARF1 GTP hydrolysis, GDP FP detection; inhibition, % at 16.5 µM; 360,000 compounds, 0.26% hits; AID 651572, 2012;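 active means inhibition above a per-plate limit, mean inhibition of low control wells plus 3 SD, cut at about 25% in these data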;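 further: 0% = DMSO wells with enzyme and 100% = wells lacking Arfgap1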
#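 Material: rat Arfgap1 GAP domain (His6, aa 1-136), purified enzyme. Also added: human ARF1(Δ1-17)-GTP substrate. Compound dosing: 16.5 µM single point, 1.26% DMSO. Timing: enzyme reaction 120 min at 25 °C after 20 min preincubation. Signal: GDP detection by fluorescence polarization. Read-out basis: percent inhibition of GAP-stimulated GDP formation, scaled between DMSO and no-Arfgap1 medians.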
# IDE act: human IDE activators in live cells, primary screen, fluorescence polarization, HEK cells, FAbeta-B substrate. AID 493087, 2011. 340,000 compounds, 0.073% hits. Insulin-degrading enzyme (Homo sapiens), P14735. FAbeta-B cleavage; 0% vehicle, 100% cell-free pure enzyme wells. activation, % at 5.96 µM;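 active means activation above the mean of all tested compounds plus 3 SD, set per screening campaign, cut at about 17% in these data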
# Target sequence (P14735 whole entry, looked up): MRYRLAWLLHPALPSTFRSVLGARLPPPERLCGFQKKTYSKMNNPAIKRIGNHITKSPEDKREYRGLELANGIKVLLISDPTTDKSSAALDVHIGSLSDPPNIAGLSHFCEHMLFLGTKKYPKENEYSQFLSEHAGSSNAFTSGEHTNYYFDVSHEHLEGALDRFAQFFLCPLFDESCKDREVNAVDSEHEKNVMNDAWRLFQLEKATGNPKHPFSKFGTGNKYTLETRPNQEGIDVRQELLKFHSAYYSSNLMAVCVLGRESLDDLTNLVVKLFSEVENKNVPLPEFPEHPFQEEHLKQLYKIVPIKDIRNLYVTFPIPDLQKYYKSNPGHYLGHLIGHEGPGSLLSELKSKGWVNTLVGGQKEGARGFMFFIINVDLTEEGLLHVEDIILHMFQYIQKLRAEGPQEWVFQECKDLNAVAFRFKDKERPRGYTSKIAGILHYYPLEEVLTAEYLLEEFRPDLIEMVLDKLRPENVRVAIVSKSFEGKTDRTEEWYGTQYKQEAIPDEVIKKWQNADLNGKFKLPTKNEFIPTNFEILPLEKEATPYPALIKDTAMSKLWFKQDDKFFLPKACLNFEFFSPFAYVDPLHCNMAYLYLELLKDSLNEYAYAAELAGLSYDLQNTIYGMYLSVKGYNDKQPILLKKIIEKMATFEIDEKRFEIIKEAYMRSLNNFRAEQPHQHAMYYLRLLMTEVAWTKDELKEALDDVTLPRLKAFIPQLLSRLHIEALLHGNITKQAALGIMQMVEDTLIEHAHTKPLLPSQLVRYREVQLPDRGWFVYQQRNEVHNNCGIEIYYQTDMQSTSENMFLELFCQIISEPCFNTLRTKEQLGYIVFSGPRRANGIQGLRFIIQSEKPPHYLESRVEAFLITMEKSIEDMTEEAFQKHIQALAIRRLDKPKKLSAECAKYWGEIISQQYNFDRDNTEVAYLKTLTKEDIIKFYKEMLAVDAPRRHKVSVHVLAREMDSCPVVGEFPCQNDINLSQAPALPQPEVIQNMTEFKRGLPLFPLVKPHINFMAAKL
# PREPL inh: PREPL enzyme inhibitors, primary screen, biochemical, fluorescence polarization; recombinant PREPL, fluorescence polarization activity-based probe; inhibition, % at 5.96 µM; 320,000 compounds, 0.68% hits;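 further: 0% = enzyme with DMSO and 100% = wells lacking enzyme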
# IDE inh: human IDE inhibitors in live cells, primary screen, fluorescence polarization, HEK cells, FAbetaB substrate. FAbetaB cleavage. Insulin-degrading enzyme (Homo sapiens), P14735. inhibition, % at 5.59 µM. 320,000 compounds, 0.41% hits;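 active means percent inhibition above the average of all tested compounds plus 3 SD, set per screening campaign, cut at about 16% in these data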;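 further: IDE supplied by intact live HEK cells; FP after avidin binding of uncleaved biotin substrate so inhibition keeps polarization high; 0% = DMSO wells and 100% = 60 µM reference IDE inhibitor Ii1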
# ASAP1 GAP inh: inhibitors of human ASAP1 ArfGAP activity, primary screen, biochemical, fluorescence polarization | 360,000 compounds, 0.19% hits | ASAP1-stimulated ARF1 GTP hydrolysis, GDP FP detection | inhibition, % at 16.5 µM | Arf-GAP with SH3 domain, ANK repeat and PH domain-containing protein 1 (Homo sapiens), … | AID 624377, 2012; in the data active means inhibition above about 25%;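 further: 0% = vehicle with enzyme and substrate and 100% = no enzyme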
# PREPL confirm: human PREPL enzyme inhibitors, confirmation, biochemical, fluorescence polarization; recombinant PREPL, fluorescence polarization activity probe; shares compounds with PREPL inh; inhibition, % at 5.96 µM; 2,000 compounds, 67% hits;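 further: 0% = protein with DMSO and 100% = wells lacking protein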
# * hit, by the source's call; x = no result given. A selection: hits, their analogues and other compounds. The true share with any hit is near 1.2%. Unless noted, no stated cut-off is given here; in the data, active means inhibition above about 43%; inactive means the rest.
SMILES,ARFGAP1 inhibitor,IDE act,PREPL inh,IDE inh,ASAP1 GAP inh,PREPL confirm
O=C(O)C(Cc1ccccc1)N1C(=O)/C(=C/c2ccccc2)SC1=S (configuration not stated),6,2,-2,-3,-8,x
Clc1ccc(C2=C3CCCCn4c(-c5ccccc5)c[n+](c43)C2)cc1,1,6,50*,5,-5,27
COc1ccc(C2CC(=O)Oc3c(C(CCN4CCCCC4)c4ccc(N(C)C)cc4)c(OC)cc(OC)c32)cc1 (configuration not stated),-5,-1,47*,-2,-9,51*
C[C@H](CO)N1C[C@H](C)[C@H](CN(C)C(=O)Nc2ccc(N3CCCCC3)cc2)OCc2cnnn2CCCC1=O,4,x,x,x,6,x
CCOC(=O)N1CCC(NC(=O)C2CCN(C(=O)c3cc4oc(C)cc4n3Cc3c(F)cccc3Cl)CC2)CC1,10,2,55*,0,-9,52*
Nc1c(Cl)ncnc1N/N=C/c1ccc2ccccc2n1,4,11,64*,1,10,53*
CCC(=O)c1ccc(OCC(=O)Nc2cccc(S(=O)(=O)N(C)c3ccccc3)c2)cc1,3,-8,-3,11,4,x
O=C1/C(=C/c2ccc(O)c(O)c2)SC(=S)N1Nc1ccccc1,x,-33,x,x,x,x
Cc1ccc(CNC(=O)C2CCN(c3nn4c(=O)cc(C)nc4s3)CC2)cc1,12,4,26,-3,-6,x
C[C@H]1CN([C@@H](C)CO)C(=O)Cc2cc(NS(C)(=O)=O)ccc2O[C@@H]1CN(C)Cc1ccc(Cl)c(Cl)c1,12,6,47*,4,-1,33
COc1ccc(S(=O)(=O)N2CCOC2CNC(=O)C(=O)NCCCN2CCOCC2)cc1 (configuration not stated),-2,1,0,0,13,x
COc1cc(/C=C2/C(=N)N3OC(C)=CC3=NC2=O)ccc1OC(=O)c1ccco1,4,3,46*,5,4,60*
O=C(O)c1nn(CC(=O)N2CCC(Cc3ccccc3)CC2)c(=O)c2ccccc12,0,-4,-38,0,-17,x
COc1ccc(-n2c(CN3CCN(C)CC3)nc3ccc([N+](=O)[O-])cc3c2=O)c(OC)c1,3,2,25,-5,-2,x
CN(C)S(=O)(=O)Nc1ccc(NS(=O)(=O)N(C)C)c(S(=O)(=O)c2ccccc2)c1,3,2,5,-1,-4,x
O=C(Cc1ccccc1)Nc1ccc(N2CCOCC2)cc1,8,5,26,1,8,x
CCCCn1nnnc1C(c1cc2ccccc2o1)N1CCCN(C(=O)OC(C)(C)C)CC1 (configuration not stated),-10,x,x,x,5,x
Cn1c(N)c(C(=O)COC(=O)CCCc2nc3ccccc3s2)c(=O)n(C)c1=O,6,-2,9,0,12,x
Cc1ccc2c(CC(=O)Nc3ccc(N4CCN(C)CC4)cc3C)coc2c1,4,0,61*,-4,6,60*
COc1cc(OC)cc(-c2c(-c3cccs3)c3cc(-c4ccc(OCc5ccccc5)cc4)ccc3n2C)c1,0,2,72*,0,-4,4
N#C/C(=C\c1cccs1)c1nc2ccccc2[nH]1,4,5,37,-2,-1,x
Oc1ccc(Nc2nc(N3CCCC3)c3ccccc3n2)cc1,-4,-1,72*,2,-3,66*
COc1cc(-c2nnc3sc(Cc4ccc(Cl)cc4)nn23)cc(OC)c1OC,0,-2,54*,-1,3,52*
COc1ccc(/C=N/Nc2cc(C)nc3c(C)cccc23)cc1,14,-3,48*,5,22,47*
CCN(CC)CCC(c1cc(OC)c(OC)c(OC)c1)c1c(O)cc(OC)cc1OC (configuration not stated),7,4,45*,-7,-1,47*
C=CCn1c(N2CCN(c3ccc(OC)cc3)CC2)nc2c1c(=O)n(C)c(=O)n2C,3,-8,43,6,6,x

# Screening data from PubChem BioAssay.
